# Screening data: PubChem BioAssay, several laboratories
# A selection: hits, their analogues and other compounds. The true share with any hit is near 7.4%.
# M1 antag: antagonists of rat M1 muscarinic receptor; CHO-M1 cells, Fluo-4 calcium, ACh EC80 antagonist mode; stronger effect = lower value; AID 628, 2007; actives 3.4% (n = 64,000); B-score at 10 µM; Muscarinic acetylcholine receptor M1 (Rattus norvegicus), P08482;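 active = calcium fluorescence response, raw or row-and-column corrected B-score, differing from the plate sample mean either way at a set confidence level, mostly lower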
# Target sequence (P08482 whole entry, looked up): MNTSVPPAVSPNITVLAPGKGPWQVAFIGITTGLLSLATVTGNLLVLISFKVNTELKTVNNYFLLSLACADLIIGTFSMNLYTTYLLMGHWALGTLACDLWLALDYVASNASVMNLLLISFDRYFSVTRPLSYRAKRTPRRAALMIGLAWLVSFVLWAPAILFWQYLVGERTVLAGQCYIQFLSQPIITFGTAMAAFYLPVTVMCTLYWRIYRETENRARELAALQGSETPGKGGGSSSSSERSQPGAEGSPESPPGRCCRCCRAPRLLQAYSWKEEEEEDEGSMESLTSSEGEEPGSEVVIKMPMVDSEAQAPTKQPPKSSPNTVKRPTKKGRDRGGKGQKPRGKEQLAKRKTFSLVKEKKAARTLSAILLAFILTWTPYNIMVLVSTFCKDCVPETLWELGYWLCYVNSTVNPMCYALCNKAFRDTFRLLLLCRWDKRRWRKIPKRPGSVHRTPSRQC
# Jurkat viability: cytotoxicity toward Jurkat T cells, primary screen, cytotoxicity control, cell-based, Jurkat E6.1, 60K MLSMR library. Jurkat E6.1 viability, ATP luminescence, 48 h. inhibition, % at 4 µM. actives 1.2% (n = 56,000). AID 463, 2006;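 active = inhibition above the mean inhibition of all tested compounds plus 3 SD, cut at about 28% in these data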
# S1P3 agonist: human S1P3 receptor agonists, primary screen, cell-based, primary and confirmation, NFAT-BLA reporter; activation, % at 4.5 µM; S1P3 NFAT-BLA reporter cells, agonism, FRET ratio; relative to 1 µM S1P, basal subtracted; actives 0.1% (n = 60,000); AID 373, 2006;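 active = activation above the screen-wide mean plus 3 SD, cut at about 4.5% in these data, passing the limit was not always enough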
#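 Benchmarks: high control 1 µM S1P / System: stable CHO line with human S1P3, Gα16, NFAT-BLA reporter / Dosing: single compound concentration, 4.5 µM final / Timing: 4 h compound at 37 °C, 2 h substrate at RT / Measured by: FRET β-lactamase substrate fluorescence, excitation 405 nm, 460/535 nm emission ratio, background-subtracted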
# JNK3 inh: JNK3 kinase activity inhibitors, primary screen, biochemical, human, purified enzyme; HTS; inhibition, % at 8 µM; actives 0.61% (n = 60,000); AID 746, 2007; in the data active = inhibition above about 17%;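 note: 0% = DMSO and 100% = reference inhibitor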
# S1P1 ag pot: S1P1 agonists and agonism potentiators, primary screen, cell-based, primary and confirmation screens, CRE-bla reporter; Sphingosine 1-phosphate receptor 1 (Homo sapiens), P21453; S1P1 CRE-bla cells, forskolin, beta-lactamase FRET, potentiator mode; S1P1 agonist co-added at EC20, 2 nM; 100% = saturating reference agonist, 0% = basal; activation, % at 9.5 µM; actives 0.57% (n = 56,000); AID 449, 2006;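 active = activation above a cutoff set at the mean activation of all tested compounds plus 3 SD, cut at about 54% in these data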;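 note: forskolin at 4 µM as EC80 and the EC20 agonist is SEW2871; 100% = SEW2871 at its EC100 plus forskolin at EC80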
# M1 agonist: M1 muscarinic receptor agonists, primary screen, CHO-M1 cells, Fluo-4 calcium, agonist mode; Muscarinic acetylcholine receptor M1; Fluo-4 calcium fluorescence; stronger effect = higher value; B-score at 10 µM; actives 3% (n = 64,000);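 active = fluorescence rise, raw or as B-score row- and column-corrected plate score, outside the 99.7% band of its plate's samples, either direction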
# Numbers without * were called inactive; nt = no result given.
SMILES,M1 antag,Jurkat viability,S1P3 agonist,JNK3 inh,S1P1 ag pot,M1 agonist
CSCCOC(=O)c1[nH]c2c(c1C)C(=O)CC(c1ccco1)C2 (stereo not drawn),-0.051,85*,0,1,21,0.62
Fc1ccc(COc2ccc(/C=N/n3cnnc3)cc2)cc1,1.4,7,-1,-5,64*,1.8
O=c1c2ccccc2c(C=NCCO)c(O)n1-c1ccccc1,0.49,-3,0,3,-14,0.015
COc1ccc(NC(=O)C2CC(=O)OC2(C)C)cc1 (stereo not drawn),0.038,-4,-1,0,2,0.96
O=C1CCC(C(=O)O)(c2ccccc2)C1 (stereo not drawn),0.76,-8,1,0,-37,0.62
CCOC(=O)C1=C(N)n2c(s/c(=C\c3cccnc3)c2=O)=C(C(=O)OCC)C1c1cccnc1 (stereo not drawn),0.78,0,0,-2,13,0.18
Cc1ccc(C2NC(=O)c3ccccc3N2)s1 (stereo not drawn),-0.56,75*,1,8,9,-0.016
Cc1ccnc(NC(=O)CSc2cc(=O)n(C)c3ccccc23)c1,0.41,2,-1,26*,-3,0.77
Cc1cc(=O)oc2cc(OCC(=O)N3c4ccccc4CC3C)ccc12 (stereo not drawn),-1.5,72*,0,0,28,-0.56
Cc1cc(C)n(-c2nc3ccccc3c(=O)n2OCC(=O)OCc2ccccc2)n1,0.32,56*,0,8,-3,0.092
Cc1cc(NO)nc(-c2ccc(Br)cc2)n1,0.6,34*,-1,-4,-12,0.35
Cc1ccc(-c2noc(CCC(=O)NCCN3CCc4ccccc4C3)n2)cc1,-1.3,-4,-1,5,-6,-0.9
O=C(C1CC1)N1CCC(c2nc(-c3ccc(S(=O)(=O)NCC4CCCO4)cc3)no2)CC1 (stereo not drawn),0.48,52*,-2,-6,18,-1.2
Cc1cc2nc(C)n(CCCN)c2cc1C,0.021,3,-1,9,11,0.18
Cc1ncsc1C(=O)NCc1ccc(N2CCCC2=O)cc1,-1.5,4,0,6,9,0.25
Cc1nnc(SCC(=O)NCCc2ccccc2)[nH]c1=O,-0.93,1,-1,-5,3,0
CN(C)S(=O)(=O)c1cccc(C(=O)N2CCc3ccccc32)c1,1.3*,8,-1,5,6,0.0021
COc1ccc(C2CC(c3cccc(OC)c3OC)n3nnnc3N2)cc1 (stereo not drawn),-0.021,7,-1,-3,-8,-0.021
c1ccc(CSc2nnc(-c3ccco3)n2Cc2ccco2)cc1,-0.51,nt,nt,nt,nt,-0.46
O=C(NCC1CCCO1)c1nnc(Cc2ccc(F)cc2)o1 (stereo not drawn),0.42,5,-1,-1,8,0.73
N#CCCN(C1CCCCC1)S(=O)(=O)CCOc1ccccc1,-0.017,6,0,5,4,-1.3
CCOC(=O)c1[nH]c(C)c(C(=O)Nc2cc(OC)ccc2OC)c1C,0.18,80*,0,5,5,0.17
CCOC(=O)c1[nH]c2ccc(OC)cc2c1NC(=O)CN1CCN(c2ccccn2)CC1,-0.81,nt,4,-2,4,3
CCCn1cc(SCC(=O)Nc2nnc(C)s2)c2ccccc21,0.34,9,-1,-8,-14,0.72
CCOC(=O)CCCCC(=O)c1[nH]c(=O)[nH]c1CSc1nc2ccccc2[nH]1,nt,-10,2,-42,-5,nt
SMILES,M1 antag,Jurkat viability,S1P3 agonist,JNK3 inh,S1P1 ag pot,M1 agonist
CC1(C)Cc2ccccc2-c2nc(NCCO)n(-c3ccccc3)c(=O)c21,-0.24,2,-1,5,nt,0.54
CCOC(=O)c1[nH]c2c(c1C)C(=O)CC(c1ccco1)C2 (stereo not drawn),0.11,100*,-1,8,-10,0.0053
COC(=O)c1[nH]c2ccc(C)cc2c1NC(=O)CN1CCCC(C)(C)C1,-2,-3,-1,3,7,-0.13
CCOc1ccc(C(=O)NCCn2cc(SCC(=O)Nc3cc(C)on3)c3ccccc32)cc1,0.56,10,0,0,-2,-0.63
Cn1c(=O)c(=O)n(C)c2cc(S(=O)(=O)Nc3ccc4c(c3)OCCO4)ccc21,0.0082,4,-1,0,-27,0.034
COc1ccc(-c2nnc3ccc(SCC(=O)N4CCN(c5ccccc5)CC4)nn23)cc1,-0.4,6,-1,-1,-4,4.4*
Cc1[nH]nc2c1C(c1ccc(F)cc1)C1=C(CC(C)(C)CC1=O)N2 (stereo not drawn),-0.0036,-3,0,2,-13,0.96
N=c1c(C(=O)NCc2ccco2)cc2c(=O)n3ccccc3nc2n1Cc1ccc(Cl)cc1,nt,8,4.8*,-1,-142,nt
COc1ccc(OCCC(=O)Nc2cc(C)on2)cc1,0.68,0,0,0,nt,-0.03
Cc1c(C(=O)OCc2ccccc2)[nH]c2c1C(=O)CC(c1ccco1)C2 (stereo not drawn),-0.096,98*,-1,3,-1,-0.43
COC(=O)c1cc(C)sc1NC(=O)c1cccnc1,-0.96,3,0,0,-46,0
CC1=C(C(=O)OC(C)C)C(c2ccccn2)n2ncnc2N1 (stereo not drawn),0.53,2,0,-1,-9,0.52
Cc1ccc(O)c(NC(=O)CCC2CCCCC2)c1,-0.57,39*,0,-1,131,0.0027
CCCCOC(=O)C1Cc2ccccc2C(=O)O1 (stereo not drawn),0.24,-4,0,10,nt,0.094
CCN(Cc1ccccc1)S(=O)(=O)c1ccc(C(=O)Nc2nnc(C3CC3)o2)cc1,0.53,101*,-1,2,18,0.18
COCCNC(=O)C(c1ccc(C)o1)N(C(=O)c1snc(C(N)=O)c1N)c1cc(C)cc(C)c1 (stereo not drawn),0.0016,-4,1,1,9,-0.66
Cc1ccc(S(=O)(=O)Nc2cccc3ncccc23)s1,-0.16,31*,0,3,53,0.52
O=C(CC(=O)c1ccccc1O)c1cccc(F)c1,0.3,69*,0,-4,-32,0.27
Cc1cccc(N2CCN(C(=O)c3ccc(Cl)c(S(=O)(=O)NCc4ccco4)c3)CC2)c1C,0.29,84*,-2,1,-6,0.13
O=c1oc2ccccc2c(N2CCCCC2)c1CN1CCCCC1,-0.5,0,-1,-6,0,1.3
O=c1c2c3nc4ccccc4nc3n(CCN3CCOCC3)c2ncn1CCN1CCOCC1,-0.0085,2,0,0,12,2.7*
